Converted amounts (≈) assume the structure as drawn. The source made the active and inactive calls. The calls are words filed in the database; no cut-off is given here.
Tests used:
Escherichia coli = test: Antimicrobial activity against Escherichia coli after 24 hrs by agar dilution method; type: functional, organism-based
In short: (§1)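 Each organism was tested separately by agar dilution. The MIC was recorded as the read-out and given in µM.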

A549 = test: Cytotoxicity against human A549 cells after 24 hrs by SRB method; type: functional, cell-based
HL-60 = test: Cytotoxicity against human HL60 cells after 72 hrs by MTT assay; type: functional, cell-based
Candida albicans = test: Antimicrobial activity against Candida albicans after 24 hrs by agar dilution method; type: functional; in short: as §1
Staphylococcus aureus = test: Antimicrobial activity against Staphylococcus aureus after 24 hrs by agar dilution method; type: functional, organism-based; in short: as §1

Row | Structure (SMILES) | MIC (Escherichia coli) | MIC (Candida albicans) | MIC (Staphylococcus aureus) | inhibition (A549) | inhibition (HL-60)
1 | CC(C)[C@H]1C(=O)N(C)[C@@H](C)C(=O)NCCC[C@H](NC(=O)/C=C/C=C/[C@@H](O)[C@@H](C)O)C(=O)N1C [SCLEROTIOTIDE I] | inactive | 6.7 µM (≈ 3.13 µg/mL) | inactive | inactive | inactive
2 | C/C=C/C=C/C(=O)N[C@H]1CCCNC(=O)[C@H](C)N(C)C(=O)[C@H](C(C)C)N(C)C1=O [SCLEROTIOTIDE B] | inactive | 3.8 µM (≈ 1.54 µg/mL) | inactive | inactive | inactive
3 | CC(C)[C@H]1C(=O)N(C)[C@@H](C)C(=O)NCCC[C@H](NC(=O)/C=C/C=C/C=O)C(=O)N1C [SCLEROTIOTIDE F] | inactive | 30 µM (≈ 12.6 µg/mL) | inactive | inactive | inactive

Now from value to compound, other results behind:

Row | MIC (Escherichia coli) | MIC (Candida albicans) | MIC (Staphylococcus aureus) | Structure (SMILES) | inhibition (A549) | inhibition (HL-60)
4 | inactive | 30 µM (≈ 12.6 µg/mL) | inactive | C/C=C/C=C/C=C/C(=O)N[C@H]1CCCNC(=O)[C@H](C)NC(=O)[C@H](C(C)C)N(C)C1=O | inactive | inactive
5 | inactive | 7.5 µM (≈ 3.14 µg/mL) | inactive | C/C=C/C=C/C=C/C(=O)N[C@H]1CCCNC(=O)[C@H](C)N(C)C(=O)[C@H](C(C)C)NC1=O [SCLEROTIOTIDE A] | inactive | inactive
